Results on 30 compounds are retold here after PubChem BioAssay AID489030 (Sanford-Burnham Center for Chemical Genomics, 2010).

Hit rate of the full screen: of about 330,000 compounds, about 2,400 (0.73%) were called active. How the source made its calls: active means inhibition of at least 40% at 20 µM; inactive means the rest. The entries come from a sample that favours actives as a whole.

Apoptotic protease-activating factor 1 (Homo sapiens), sequence (O14727 whole entry, looked up): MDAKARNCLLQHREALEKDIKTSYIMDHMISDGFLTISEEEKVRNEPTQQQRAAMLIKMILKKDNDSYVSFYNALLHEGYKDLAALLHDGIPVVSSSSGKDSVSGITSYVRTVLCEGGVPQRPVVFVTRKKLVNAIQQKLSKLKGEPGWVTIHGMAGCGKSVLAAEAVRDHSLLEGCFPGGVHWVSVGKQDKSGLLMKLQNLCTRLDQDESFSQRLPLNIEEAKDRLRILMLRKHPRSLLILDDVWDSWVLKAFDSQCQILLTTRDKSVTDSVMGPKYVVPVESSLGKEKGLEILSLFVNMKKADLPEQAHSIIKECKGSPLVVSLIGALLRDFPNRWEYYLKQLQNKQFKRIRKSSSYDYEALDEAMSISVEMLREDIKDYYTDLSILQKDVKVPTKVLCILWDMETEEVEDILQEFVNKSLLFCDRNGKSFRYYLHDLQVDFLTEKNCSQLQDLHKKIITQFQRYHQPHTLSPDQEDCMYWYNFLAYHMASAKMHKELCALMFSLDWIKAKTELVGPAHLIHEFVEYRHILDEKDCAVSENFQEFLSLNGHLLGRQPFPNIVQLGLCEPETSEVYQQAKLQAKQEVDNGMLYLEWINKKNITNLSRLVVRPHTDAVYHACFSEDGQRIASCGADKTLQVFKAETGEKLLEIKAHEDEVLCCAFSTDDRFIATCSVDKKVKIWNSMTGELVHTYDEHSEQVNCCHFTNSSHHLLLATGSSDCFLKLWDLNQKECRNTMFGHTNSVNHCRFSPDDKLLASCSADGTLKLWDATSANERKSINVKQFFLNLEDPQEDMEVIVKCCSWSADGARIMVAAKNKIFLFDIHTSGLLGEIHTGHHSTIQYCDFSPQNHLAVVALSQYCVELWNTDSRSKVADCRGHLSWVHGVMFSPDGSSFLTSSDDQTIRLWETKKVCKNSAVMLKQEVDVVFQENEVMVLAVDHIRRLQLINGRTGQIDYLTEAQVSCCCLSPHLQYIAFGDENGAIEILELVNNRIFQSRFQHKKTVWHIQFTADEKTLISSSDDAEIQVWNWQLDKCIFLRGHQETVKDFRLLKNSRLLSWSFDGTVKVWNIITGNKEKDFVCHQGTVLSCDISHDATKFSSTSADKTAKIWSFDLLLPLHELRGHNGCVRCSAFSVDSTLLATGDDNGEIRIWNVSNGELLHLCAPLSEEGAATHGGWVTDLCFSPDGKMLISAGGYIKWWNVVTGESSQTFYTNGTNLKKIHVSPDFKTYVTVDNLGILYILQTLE

The target of the test is Apoptotic protease-activating factor 1 (Homo sapiens) (UniProt O14727). As to the kind of experiment: inhibitors of human Apaf-1 apoptosome, primary screen, biochemical, DEVD-Rh110 fluorescence, uHTS (AID 489030).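 Further: plate controls were DMSO wells for no effect and DEVD-CHO caspase inhibitor wells for full effect.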 The following applies: reconstituted apoptosome caspase-3 activity, at 20 µM, stronger effect = higher value. The method in brief:
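detection = Rh110 fluorescence intensity | test system = biochemical Apaf-1 apoptosome reconstitution | also added = cytochrome c and DEVD-Rh110 substrate | schedule = 30 min plus 50 min, RT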
By inhibition is commonly meant the drop in the measured response relative to a control, in per cent. Consider `CCOC(=O)c1c(N)n(Cc2ccccc2)c2nc3ccccc3nc12`, for which the inhibition is 79.9% (active). In the case of `CN(C)/C=C(\C=[N+](C)C)c1[nH]ncc1[N+](=O)[O-]`, the inhibition was -1.23% (inactive). Then `COC(=O)C1=C(c2ccccc2)C[C@@H]2CC[C@H]1N2C(=O)NCc1ccco1`, with 3.27% (inactive). Then `CCOC(=O)C(O)(c1ccc(NC(=O)c2ccco2)c(OC)c1)C(F)(F)F` (stereo not given), with 5.81% (inactive). Take `Cc1cccc(-n2c(O)c(/C=N/N3CCOCC3)c(=O)[nH]c2=S)c1`: the inhibition is 3.6% (inactive). Then `CCOc1ccc(CN(CCCl)CCCl)cc1C(=O)OC`, with -1.62% (inactive); and `CCCCCn1c(=O)c(C(=O)Nc2c(C)n(C)n(-c3ccccc3)c2=O)c(O)c2ccccc21`, with 46.4% (active); and `COc1cc(Cn2c(N)c(C(=O)NCc3ccco3)c3nc4ccccc4nc32)cc(OC)c1OC`, with 96.1% (active). The same measure for `CCCn1c(C(=O)c2ccccc2OC)nc2ccccc21`: 6.27% (inactive); for `CC(=C1C(=O)c2ccccc2C1=O)N1CCN(CCN=Cc2c(O)n(C)c(=O)n(C)c2=O)CC1`: 1.31% (inactive); for `COC(=O)C1=C(c2c(C)noc2C)C[C@@H]2CC[C@H]1N2C(=O)NCc1ccc2c(c1)OCO2`: 1.57% (inactive). Consider `CNCC(O)c1cc(F)c(OCc2ccccc2)c(OCc2ccccc2)c1F` (stereo not given), for which the inhibition is 45.9% (active). Then `CCOC(=O)c1c(N)n(CCN2CCOCC2)c2nc3ccccc3nc12`, with -3.48% (inactive). `CC(Cc1ccccc1)NC=O` (stereo not given): the inhibition is 5.78% (inactive). Take `COC(=O)C1=C(c2ccc(F)cc2F)C[C@@H]2CC[C@H]1N2C(=O)NC1CC1`: the inhibition was 3.15% (inactive).

On to `CC(C)c1c(CN(C)C(C)Cc2ccccc2)n(C)n(-c2ccccc2)c1=O` (stereo not given), for which the inhibition was 9.08% (inactive).

Regarding `CCCCn1c(=O)c(C(=O)Nc2ccccc2Cl)c(O)c2ccccc21`, the inhibition was -6.34% (inactive). Regarding `CNC(=O)N(C)c1nnc(C(C)(C)C)s1`, the inhibition was -10.6% (inactive). Then `O=C(Cc1ccc(Cl)cc1)NCCN1CCN(C(=O)Cc2ccc(Cl)cc2)CC1`, with -6.49% (inactive).

Turning to `CC(=O)NC(=O)NC(C)Cc1ccccc1` (stereo not given), the inhibition is -10.3% (inactive). The same measure for `Cn1c(O)c(C=NCCN2CCNCC2)c(=O)n(C)c1=O`: 6.24% (inactive). Then `C=CCN1C(=O)NC(=O)/C(=C/c2ccc(OCC(=O)Nc3ccc(C)cc3)cc2)C1=O`, with 8.4% (inactive); and `CCCCCCCCCCCCn1ccc(=N)cc1`, with 43.9% (active). The same measure for `CCc1nc2ccccc2c(=O)n1-c1cccc(OC)c1`: -11.3% (inactive); for `c1ccc2sc(N3CCNCC3)nc2c1`: -11.3% (inactive). As to `CN(C)C(=O)Oc1ccc(NC(=O)N2CCOCC2)cc1`, the inhibition is -15% (inactive). The same measure for `CCCCCn1c(=O)c(C(=O)NCc2ccccc2)c(O)c2ccccc21`: -34.9% (inactive). The same measure for `CC(Cc1ccccc1)NCCC(c1ccccc1)c1ccccc1` (stereo not given): 41.5% (active); for `CC/C(=N\NC(=O)c1ccccc1O)c1c(O)n(Cc2ccccc2)c(=O)[nH]c1=O`: -8.27% (inactive). Consider `COC(=O)CN1C(=O)C2(C(C(=O)OC)=C(N)Oc3ccccc32)C2=C1CC(C)(C)CC2=O` (stereo not given), for which the inhibition was -21% (inactive).
